Data as given in ChEMBL document CHEMBL3272339, “Catechol O-methyltransferase. 7. Affinity labeling with the oxidation products of 6-aminodopamine” (J Med Chem, 1976).
One block for each compound: values may come before it. The source made the active and inactive calls. The rule behind the calls is not given here.

Assays:
[1] = target: T1, Catechol O-methyltransferase (Rattus norvegicus) (UniProt P22734); assay: Inhibition of Sprague-Dawley rat liver COMT under anaerobic condition at 37 degC
T1 sequence (whole entry): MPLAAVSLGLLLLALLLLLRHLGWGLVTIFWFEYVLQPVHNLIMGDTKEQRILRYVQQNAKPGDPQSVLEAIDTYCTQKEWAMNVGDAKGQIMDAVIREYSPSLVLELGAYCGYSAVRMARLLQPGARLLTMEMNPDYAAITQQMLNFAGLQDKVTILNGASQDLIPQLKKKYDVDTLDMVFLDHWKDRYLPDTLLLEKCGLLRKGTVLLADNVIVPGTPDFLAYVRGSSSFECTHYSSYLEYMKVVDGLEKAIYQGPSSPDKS

[2] = Chemical stability of the compound in seal ampules containing water under nitrogenous condition at 5 umol/ml measured up to 4 hrs; assay type: physicochemical; details: buffer, 5000 µM
How it was run: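 Stock prepared fresh for each experiment at 5 μmol/ml in water in sealed ampules under nitrogen; aliquots withdrawn as needed and checked for signs of oxidation over up to 4 hr.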

[3] = target: T1, Catechol O-methyltransferase (Rattus norvegicus); assay: Irreversible inhibition of Sprague-Dawley rat liver COMT
[4] = target: T1, Catechol O-methyltransferase (Rattus norvegicus); assay: Inhibition of Sprague-Dawley rat liver COMT under aerobic condition at 37 degC in presence of catalase
[5] = target: T1, Catechol O-methyltransferase (Rattus norvegicus); assay: Inhibition of Sprague-Dawley rat liver COMT under aerobic condition at 37 degC in presence of antioxidant sodium metabisulfite
[6] = Half life of the compound assessed as cyclization to 6-hydroxy-2H-indol-5(3H)-one at 37 degC; assay type: physicochemical
[7] = Chemical stability of the compound assessed as polymerization under aerobic condition by spectrophotometric analysis; assay type: physicochemical
[8] = target: T1, Catechol O-methyltransferase (Rattus norvegicus); assay: Inhibition of Sprague-Dawley rat liver COMT
[9] = target: T1, Catechol O-methyltransferase (Rattus norvegicus); assay: Inhibition of Sprague-Dawley rat liver COMT at 0.25 to 1.25 mM preincubated for > 50 mins at 37 degC
How it was run: (§1)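 COMT came from male Sprague–Dawley rat liver (180–200 g), purified about 50-fold through the calcium phosphate stage. Inhibitor (fresh aqueous stock under N₂) was preincubated with enzyme, MgCl₂ and phosphate buffer pH 7.60 at 37°. Timed aliquots were assayed for 5 min at 37° with ¹⁴C-SAM and 3,4-dihydroxybenzoate or DHA, stopped with HCl, and products extracted and counted. Residual activity was taken against unpreincubated controls, in duplicate.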

[10] = target: T1, Catechol O-methyltransferase (Rattus norvegicus); assay: Inhibition of Sprague-Dawley rat liver COMT under aerobic condition at 5 mM preincubated up to 90 mins followed by enzyme addition at 37 degC measured after 20 mins
How it was run: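 Inhibitor at 5.0 mM in phosphate buffer pH 7.60 was air-oxidised at 37° for various times. Aliquots then went into preincubation mixtures with purified rat liver COMT (final 64 μM) for 20 min at 37°. Residual activity was measured by the radiochemical assay with ¹⁴C-SAM and catechol substrate, with methylated products extracted into toluene–isoamyl alcohol and counted.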

[11] = target: T1, Catechol O-methyltransferase (Rattus norvegicus); assay: Inhibition of Sprague-Dawley rat liver COMT at 16 to 64 uM preincubated > 50 mins at 37 degC; how it was run: as §1
[12] = target: T1, Catechol O-methyltransferase (Rattus norvegicus); assay: Inhibition of Sprague-Dawley rat liver COMT using 0.76 mM SAM as substrate assessed as residual activity under aerobic condition at 189 uM at 37 degC after 40 mins relative to control
[13] = target: T1, Catechol O-methyltransferase (Rattus norvegicus); assay: Inhibition of Sprague-Dawley rat liver COMT using > 0.3 mM SAH as substrate at 0.19 mM at 37 degC after 40 mins
[14] = target: T1, Catechol O-methyltransferase (Rattus norvegicus); assay: Inhibition of Sprague-Dawley rat liver COMT at 0.25 mM preincubated for > 50 mins at 37 degC
[15] = target: T1, Catechol O-methyltransferase (Rattus norvegicus); assay: Inhibition of Sprague-Dawley rat liver COMT using 10 mM DHA/0.4 mM SAH as substrate assessed as residual activity under aerobic condition at 189 uM at 37 degC after 40 mins relative to control
[16] = target: T1, Catechol O-methyltransferase (Rattus norvegicus); assay: Inhibition of Sprague-Dawley rat liver COMT assessed as residual activity under anaerobic condition at 189 uM at 37 degC after 40 mins relative to control
How it was run: (§2)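 Partially purified rat liver COMT (male Sprague-Dawley, calcium phosphate stage, ~50-fold) preincubated at 37° with inhibitor (189 μM), MgCl2 1.38 mM, phosphate buffer pH 7.60. Additions: sodium metabisulfite 0.15 M or catalase 250 μg. Anaerobic runs in sealed ampules under nitrogen. Residual activity vs unpreincubated controls; duplicates.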

[17] = target: T1, Catechol O-methyltransferase (Rattus norvegicus); assay: Inhibition of Sprague-Dawley rat liver COMT using 2.5 mM DHA as substrate assessed as residual activity under aerobic condition at 189 uM at 37 degC after 40 mins relative to control
[18] = target: T1, Catechol O-methyltransferase (Rattus norvegicus); assay: Inhibition of Sprague-Dawley rat liver COMT using 0.76 mM SAH as substrate assessed as residual activity under aerobic condition at 189 uM at 37 degC after 40 mins relative to control
[19] = target: T1, Catechol O-methyltransferase (Rattus norvegicus); assay: Inhibition of Sprague-Dawley rat liver COMT assessed as residual activity under aerobic condition at 189 uM at 37 degC after 40 mins in presence of antioxidant sodium metabisulfite relative to control; how it was run: as §2
[20] = target: T1, Catechol O-methyltransferase (Rattus norvegicus); assay: Inhibition of Sprague-Dawley rat liver COMT using 10 mM DHA/0.4 mM SAM as substrate assessed as residual activity under aerobic condition at 189 uM at 37 degC after 40 mins relative to control
[21] = target: T1, Catechol O-methyltransferase (Rattus norvegicus); assay: Inhibition of Sprague-Dawley rat liver COMT assessed as residual activity under aerobic condition at 189 uM at 37 degC after 40 mins in presence of catalase relative to control; how it was run: as §2
[22] = target: T1, Catechol O-methyltransferase (Rattus norvegicus); assay: Inhibition of Sprague-Dawley rat liver COMT using > 0.3 mM SAM as substrate at 0.19 mM at 37 degC after 40 mins
[23] = target: T1, Catechol O-methyltransferase (Rattus norvegicus); assay: Inhibition of Sprague-Dawley rat liver COMT using 10 mM DHA as substrate assessed as residual activity under aerobic condition at 189 uM at 37 degC after 40 mins relative to control
[24] = target: T1, Catechol O-methyltransferase (Rattus norvegicus); assay: Inhibition of Sprague-Dawley rat liver COMT using 2.5 mM DHA/0.4 mM SAM as substrate assessed as residual activity under aerobic condition at 189 uM at 37 degC after 40 mins relative to control
[25] = target: T1, Catechol O-methyltransferase (Rattus norvegicus); assay: Inhibition of Sprague-Dawley rat liver COMT assessed as residual activity under aerobic condition at 189 uM at 37 degC after 40 mins relative to control; how it was run: as §2

Structure (SMILES): Br.Br.CN(C)CCc1cc(O)c(O)cc1N
inhibition [1]: inactive | Stability [2]: Stable | inhibition [3]: Active | inhibition [4]: Active | inhibition [5]: inactive

Structure (SMILES): Br.CC(N)C(C)(C)c1cc(O)c(O)cc1N (centres undefined)
inhibition [8]: Active | inhibition [1]: inactive | Stability [2]: Stable | inhibition [5]: inactive

Structure (SMILES): Br.NCC1(c2cc(O)c(O)cc2N)CCCC1
inhibition [9]: Active | inhibition [1]: inactive | Stability [2]: Stable | inhibition [5]: inactive

Structure (SMILES): NCCc1cc(O)c(O)cc1N
Activity [12]: 26% | inhibition [13]: Active | inhibition [14]: Active | Activity [15]: 94% | Activity [16]: 103% | Activity [17]: 10% | Activity [18]: 52% | Activity [19]: 77% | Stability [2]: Stable | Activity [20]: 85% | Activity [21]: 1% | inhibition [22]: Active | Activity [23]: 17% | Activity [24]: 63% | inhibition [3]: Active | Activity [25]: 2%

The next lines start with the values.

half-life [6]: 30 s
Structure (SMILES): N=C1C=C(O)C(=O)C=C1CCN

Stability [7]: Unstable
Structure (SMILES): C[N+](C)(C)CCC1=CC(=O)C(O)=CC1=N.[Br-]

inhibition [1]: inactive | Stability [2]: Stable | inhibition [10]: inactive | inhibition [3]: Active | inhibition [4]: Active | inhibition [5]: inactive | inhibition [11]: inactive
Structure (SMILES): Br.C[N+](C)(C)CCc1cc(O)c(O)cc1N.[Br-]

Stability [7]: Unstable
Structure (SMILES): Br.CN(C)CCC1=CC(=O)C(O)=CC1=N
